Screening results deposited in PubChem by several laboratories.
WT yeast gro inh: growth inhibition of WT yeast, mitochondrial fusion screen. mitochondrial fusion phenotypic screen, WT strain. inhibition, % at 10 µM. hit rate 2.1% among 190,000. AID 1362; in the data active means inhibition above about 58%; tested in S. cerevisiae
PMI act satM6P: increases human PMI activity with near-saturating mannose 6-phosphate; coupled PMI enzyme assay, resazurin fluorescence, 20 min; hits give high values; 1 = untreated enzyme, 0 = substrate-free blank; activation factor at 20 µM; hit rate 0.34% among 190,000;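 active means activation factor of 2 or more at 20 µM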
Target sequence (P34949 whole entry, looked up): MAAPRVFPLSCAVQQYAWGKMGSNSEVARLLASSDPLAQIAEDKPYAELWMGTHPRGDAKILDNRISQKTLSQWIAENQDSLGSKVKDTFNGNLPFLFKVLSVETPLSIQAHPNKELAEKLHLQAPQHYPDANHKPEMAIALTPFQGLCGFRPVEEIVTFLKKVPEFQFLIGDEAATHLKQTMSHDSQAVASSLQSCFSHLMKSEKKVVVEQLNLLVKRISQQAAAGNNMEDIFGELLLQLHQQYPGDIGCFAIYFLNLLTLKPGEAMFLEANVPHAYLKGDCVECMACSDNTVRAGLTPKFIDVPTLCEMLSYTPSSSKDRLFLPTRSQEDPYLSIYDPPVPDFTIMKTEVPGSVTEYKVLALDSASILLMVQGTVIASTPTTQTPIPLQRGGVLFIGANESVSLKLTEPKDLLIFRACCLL
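Material: human phosphomannose isomerase with PGI, G6PDH, diaphorase coupling enzymes / Reagent: Man-6-P substrate 1.0 mM / Dosing: single compound dose of 20 µM, 1% DMSO final / Incubation: enzyme reaction with compound 20 min at room temperature / Signal: resorufin fluorescence (Ex 544/Em 590 nm) from resazurin via diaphorase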
PMI activator: activators of human phosphomannose isomerase | P34949 | purified human PMI, coupled resazurin fluorescence, 20 min; hits give high values; 1 = vehicle control, 0 substrate-free wells | activation factor at 20 µM | hit rate 0.005% among 190,000 | AID 1214;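 active means activation factor of 2 or more at 20 µM, relative to plate controls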
Lmaj promast: Leishmania major promastigote growth inhibition; Leishmania major promastigotes, resazurin fluorescence viability; inhibition, % at 10 µM; hit rate 9% among 200,000; AID 1063; in the data active means inhibition above about 50%;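 further: promastigotes grown with compound for 44 hours at 28 °C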
Diaphorase act: activates diaphorase or chemically reduces, flagging diaphorase assay artifacts; activation factor at 20 µM; Diaphorase/resazurin coupled assay, resorufin fluorescence, 16 min; hits give high values; 1 = vehicle wells, 0 = NADH-free wells; hit rate 0.005% among 190,000;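 active means diaphorase activity raised at least twofold by the compound at 20 µM; inactive means activation factor below 2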
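Material: bacterial diaphorase enzyme (C. kluyveri); amount: enzyme 0.07 U/mL final; reagent: NADH substrate 0.114 mM plus resazurin dye 0.1 mM, final; doses: single compound dose of 20 µM, 1% DMSO final; timing: 16 min enzyme reaction, ambient temperature; measured by: fluorescence of resorufin, 544 nm excitation, 590 nm emission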
Of the large screens only hits and unclear results are named; the others gave an inactive call. Only some compounds are listed: those with a hit (about 10% of all), similar ones and a draw of the others.

CCOc1cc(/C=N/NC(=O)CN2CCCCC2)ccc1OCc1cccc(Cl)c1	Lmaj promast 97
O=C(COC(=O)CCSc1ccc(Cl)cc1)NCc1ccc(Cl)cc1	none
CC(C)c1ccccc1NC(=O)COC(=O)C1(C)CC1(Cl)Cl (centres undefined)	none
CC(C)(C)C1CCc2[nH]c3ccccc3c(=O)c2C1 (centres undefined)	WT yeast gro inh 81.9, Lmaj promast 99.6
Cc1cc([N+](=O)[O-])nn1CCCC(=O)N1CCN(c2ccccc2)CC1	none
COc1ccc(CNCC(O)(c2ccc(F)cc2)c2ccc(F)cc2)cc1	none
O=C(CCCCCNC(=O)c1ccccc1Br)N=Nc1c(O)[nH]c2ccccc12	none
COc1cccc(NC(=S)N2CCN(C(c3ccccc3)c3ccccc3)CC2)c1	none
O=C(NCCc1c[nH]c2ccccc12)c1cc2sccc2n1Cc1ccccc1	Lmaj promast 100
COc1ccc(/C=C/C(=O)c2ccc(C)c([N+](=O)[O-])c2)cc1O	Lmaj promast 100.0
Cc1ccc(O)c(C(=O)/C=C/c2ccc3c(c2)OCCCO3)c1	WT yeast gro inh 61
CCOC(=O)C1=C(N)Oc2cc(C)oc(=O)c2C1c1cccnc1 (centres undefined)	none
CCOc1ccc(NC(=S)N2CCC(N(C)CCN3CCOCC3)CC2)cc1	none
O=C(CSc1ncccn1)NCc1cccs1	none
C[C@H]1COC2=C1C(=O)C(=O)c1c2ccc2c1CCCC2(C)C	WT yeast gro inh 74.2
CCN(CC)P(=O)(Nc1ccccc1Br)c1ccc(N(C)C)cc1NC(=O)c1ccco1 (centres undefined)	Lmaj promast 73
COC(=O)c1ccccc1NC(=S)N(Cc1ccc2c(c1)OCO2)Cc1cc2cc(C)ccc2[nH]c1=O	Lmaj promast 99.4
COc1ccc(CN(C(=O)c2nsc(Cl)c2Cl)C(C(=O)NC2CCCC2)c2ccc(C)cc2)cc1 (centres undefined)	Lmaj promast 71
O=C(Nc1nc2ccc(S(=O)(=O)N3CCCC3)cc2s1)c1ccccn1	Lmaj promast 99
O=Cc1cn(-c2ccc(F)cc2)c2ccccc12	none
CCC(=O)Nc1cc(OC)c(NC(=O)c2ccccc2)cc1OC	Lmaj promast 77
COc1cccc(NC(=O)NC2CCCc3ccccc32)c1 (centres undefined)	none
COc1cc(CNc2ccc(N3CCCC3)cc2)ccc1OCc1ccccc1F	none
O=C(COC(=O)CN1C(=O)C2CCCCC2C1=O)Nc1cc(S(=O)(=O)N2CCOCC2)ccc1Cl (centres undefined)	none
NC(=O)C1CCN(CC(=O)N2N=CCC2c2ccccc2)CC1 (centres undefined)	none
CC(C)NC(=S)N/N=C1\CCCCc2ccccc21	none
CC(C)(C)CC(C)(C)NC(=S)N1CCN(Cc2ccc3c(c2)OCO3)CC1	Lmaj promast 82
CC1(C)CC(=O)C(C2=NC3(CCCCC3)Cc3ccccc32)=C(O)C1	none
CCOc1ccc(-n2cc(C(=O)Nc3cccc(OC)c3)c3cc(OC)c(OC)cc3c2=O)cc1	Lmaj promast 66.2
O=C(Nc1ccccc1F)c1ccc([N+](=O)[O-])s1	Lmaj promast 100.3
O=C(NCc1ccco1)c1ccccc1NS(=O)(=O)c1ccc(Br)s1	none
COc1ccc(-n2nc(C(=O)NCC(=O)N3CCN(c4ccccn4)CC3)c3ccccc3c2=O)cc1	none
O=C(CN(C(=O)c1cccc([N+](=O)[O-])c1)C1CCCCC1)Nc1ccc(Cl)c([N+](=O)[O-])c1	Lmaj promast 70.2
CSc1ccc(/C=C/C(=O)c2ccc(NC(=O)C(C)C)cc2)cc1	Lmaj promast 100
CCCN(CCC)S(=O)(=O)c1ccc(NC(=O)Cc2cccs2)cc1	none
CCc1sc(C(=O)Nc2cc(Cl)ccc2N2CCCCC2)cc1C	none
Cc1ccc(/C=C/C(=O)NCc2ccc(S(N)(=O)=O)cc2)o1	none
CC(C)(C)c1ccc(NC(=O)COC(=O)C2(C)CC2(Cl)Cl)cc1 (centres undefined)	none
CNC(=O)c1ccc(-n2cccn2)nc1	none
Cc1cc(C)c(OCCCCNCc2ccccc2)c(Cl)c1	Lmaj promast 97.5
CCN(CC)CCn1c(=N)n(CC(O)COc2cccc(C)c2)c2ccccc21 (centres undefined)	Lmaj promast 100.1
CCOc1ccc(S(=O)(=O)NCc2ccc(F)cc2)c2cccnc12	Lmaj promast 88.5
CC1=NN(c2nc(-c3ccc(C)cc3)cs2)C(=O)C1N=Nc1ccccc1O (centres undefined)	Lmaj promast 98.8
CCCCCCCC#Cc1ccccc1/C=N/S(=O)c1ccc(C)cc1 (centres undefined)	none
O=C(Nc1nc(-c2ccccc2)c(-c2ccccc2)s1)c1ccc(S(=O)(=O)N2CCCCC2)cc1	Lmaj promast 99
Cc1cccc(NC(=O)c2cc([N+](=O)[O-])ccc2N2CCCCC2)n1	none
O=S(=O)(Nc1ccc(O)c(Sc2nc3ccccc3s2)c1)c1ccc(F)cc1	none
COC(=O)C1=NN(c2ccc(Cl)cc2)C2C(=O)N(c3ccccc3OC)C(=O)C12 (centres undefined)	none
Cc1ccc(-n2c(C)cc(C=C3C(=O)CC(C)(C)CC3=O)c2C)cc1	Lmaj promast 98.2
Cc1ccc(C)c(NC(=S)Nc2cccc3cnccc23)c1	WT yeast gro inh 62
C/C(=N\N=C1\NC(=O)CC(C(=O)O)S1)c1ccc(F)cc1 (centres undefined)	Lmaj promast 52
Cc1noc(C)c1S(=O)(=O)N1CCC(C(=O)Nc2ccc(OC(F)(F)F)cc2)CC1	Lmaj promast 99.6
CN1CCN(c2ccc([N+](=O)[O-])c(-n3nc(-c4ccccc4)c4ccccc4c3=O)c2)CC1	Lmaj promast 99.3
Cc1cc(C)c2c3c(sc2n1)C(=O)N(Cc1ccccc1)CC(=O)N3	none
CC(=O)c1cccc(NC(=O)CN2C(=S)NC(C)(C)CC2C)c1 (centres undefined)	none
C=CCn1c(SCc2cc(=O)n3ccsc3n2)nc2ccccc2c1=O	none
COc1ccc(OC)c(NC(=O)COC(=O)CSc2ccc(Cl)cc2)c1	none
CC(=O)c1ccc(OCCOc2ccc(Cl)c3cccnc23)cc1	none
COc1ccc(NC(=S)N2CCCN(Cc3cccc(Cl)c3)C2)cc1	Lmaj promast 93.7
O=C1CCN=C(Nc2ccc(F)cc2)N1Cc1ccccc1	Lmaj promast 72.1
Cc1nn(Cc2ccc(Cl)cc2)c(C)c1NC(=O)CCCn1nc([N+](=O)[O-])c(Cl)c1C	none
COc1ccc(C(=O)NCC2CCCO2)cc1S(=O)(=O)N1CCCc2ccccc21 (centres undefined)	none
